Sampled rows, rich in hits. Any-hit rate of the full collection: about 6.5%.
PostGolgi yeast – phenotypic screen on post-Golgi transport, primary screen | post-Golgi transport phenotypic cell assay | inhibition, % at 10 µM | 0.9% of 98,000 active;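 further: yeast cells grown in 1536-well plates; yeast grown about 18 h at 30C before absorbance read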
PostGolgi ctrl – growth inhibition of yeast control strain, primary screen, counter-screen for post-Golgi transport modulator project; efflux-deficient yeast background strain, growth absorbance A615, 16 h; inhibition, % at 10 µM; 5% of 98,000 active; AID 738, 2007
PTK2B oligo ant – antagonists of Pyk2 self-association, primary screen, Q293 cells, FERM NanoBiT luminescence, HTS; Protein-tyrosine kinase 2-beta (Homo sapiens), Q14289; stronger effect = lower value; z-score (the deposit names both 25 µM and 10 µM); 0.83% of 99,000 active;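 active means Z-score of -3 or lower, scaled per plate to the spread of control and sample wells; inactive means z-score above -3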;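 further: negative z-score means lost luminescence so less FERM oligomerization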
Target sequence (Q14289 whole entry, looked up): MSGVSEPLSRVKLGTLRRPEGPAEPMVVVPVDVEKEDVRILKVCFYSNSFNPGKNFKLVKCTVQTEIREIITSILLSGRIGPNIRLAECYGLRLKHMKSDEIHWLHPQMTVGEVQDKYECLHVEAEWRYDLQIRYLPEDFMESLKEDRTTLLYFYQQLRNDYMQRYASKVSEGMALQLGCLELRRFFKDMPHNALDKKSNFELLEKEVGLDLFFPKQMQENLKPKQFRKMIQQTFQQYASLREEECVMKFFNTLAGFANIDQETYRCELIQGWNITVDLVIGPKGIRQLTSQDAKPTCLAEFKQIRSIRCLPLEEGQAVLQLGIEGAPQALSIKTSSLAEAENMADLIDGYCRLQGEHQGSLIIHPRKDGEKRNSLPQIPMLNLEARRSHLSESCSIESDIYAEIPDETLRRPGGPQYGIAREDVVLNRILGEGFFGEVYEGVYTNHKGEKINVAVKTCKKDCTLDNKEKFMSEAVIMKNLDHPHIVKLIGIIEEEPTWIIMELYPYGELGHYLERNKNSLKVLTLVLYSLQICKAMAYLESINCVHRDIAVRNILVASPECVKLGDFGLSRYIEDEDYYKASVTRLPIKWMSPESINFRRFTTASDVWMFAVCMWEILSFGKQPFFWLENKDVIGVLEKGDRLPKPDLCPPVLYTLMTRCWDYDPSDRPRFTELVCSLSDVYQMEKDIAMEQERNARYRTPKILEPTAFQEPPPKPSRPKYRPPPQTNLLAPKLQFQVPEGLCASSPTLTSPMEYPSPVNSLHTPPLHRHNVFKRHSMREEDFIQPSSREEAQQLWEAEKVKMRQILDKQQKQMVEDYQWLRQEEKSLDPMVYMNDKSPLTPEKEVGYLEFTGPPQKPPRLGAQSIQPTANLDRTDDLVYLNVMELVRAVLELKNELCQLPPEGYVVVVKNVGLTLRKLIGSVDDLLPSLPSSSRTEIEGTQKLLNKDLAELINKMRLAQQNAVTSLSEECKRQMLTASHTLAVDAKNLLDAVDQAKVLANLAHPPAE
Ecoli tolC – growth inhibitors of E. coli tolC mutant, primary screen, strain BW25113 ΔtolC::kan, 384-well; OD615; growth inhibition, % at 10 µM (by protocol); 2.2% of 65,000 active;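 active means growth inhibition at or above a cutoff equal to the mean over every tested compound plus 3 SD, cut at about 60% in these data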;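 further: growth measured after 20 h incubation at 37 °C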
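Test system: E. coli BW25113 ΔtolC::kan bacteria | Medium: Kanamycin-containing LB broth (50 µg/mL) | Dosing: One dose of 10 µM final | Times: 20 h incubation with compound, 37 °C | Detection: Optical density read at 615 nm | Read-out basis: Percent growth inhibition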
Ecoli WT expand – growth inhibitors of wild-type E. coli, primary screen, strain BW25113, expanded library, OD600; growth inhibition, % at 100 µM; AID 710, 2007; 0.15% of 98,000 active; OD600 absorbance;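 active means growth inhibition above about 50% at one test dose, limit read from the data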;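 further: growth measured after 20 h incubation at 37 °C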
Calb biofilm kill – clotrimazole potentiators killing Candida biofilms, primary screen, with clotrimazole, Alamar Blue. C. albicans biofilm + clotrimazole. inhibition, % at 6 µM. 0.14% of 85,000 active. AID 834, 2007;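 active means inhibition above 20%; inactive means inhibition below 20%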;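 further: preformed 24 hr biofilms exposed to compound for 48 hr; 0% = biofilm without compound and 100% = blank killed by clotrimazole plus chlorhexidine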
Numbers without * were called inactive; / = not tested or not shown. Unless noted, no stated cut-off is given here; in the data, active means inhibition above about 30%; inactive means the rest.

SMILES	PostGolgi yeast	PostGolgi ctrl	PTK2B oligo ant	Ecoli tolC	Ecoli WT expand	Calb biofilm kill
Cc1oc(-c2ccc(Cl)cc2)nc1CN1CCC(C(=O)N2CCN(Cc3ccccc3)CC2)CC1	-12.9	33.3*	/	18.5	15.0	4.9
COc1cc2[nH]c3c(N4CCN(c5ccccn5)CC4)ncnc3c2cc1OC	-7.3	11.0	-2.58	45.2	-1.0	-1.1
COc1cc2c(cc1OC)C(=S)NC(C)(C)C2	0.7	3.6	0.69	/	6.0	0.5
CC12CN(S(=O)(=O)c3ccccc3)CC(C)(CN(S(=O)(=O)c3ccccc3)C1)C2	0.2	12.7	0.88	/	-7.0	0.9
O=C(Nc1ccc(N2CCOCC2)cc1N1CCOCC1)c1ccco1	-7.3	44.0*	-0.35	-5.8	-4.0	9.9
Oc1ccc(C(=S)N2CCCCCC2)cc1	-20.0	30.2*	0.27	/	7.0	-3.7
Cc1nc(NC(=O)c2ccco2)sc1-c1csc(Nc2ccc(Cl)cc2)n1	-6.8	39.3*	/	/	-14.0	/
O=C(COc1ccccc1)Nc1nnc(-c2ccc(Cl)s2)o1	11.5	20.0	/	95.8*	55.0*	6.7
CCOc1cc(NS(=O)(=O)c2ccccc2)c(OCC)cc1NC(=O)c1ccco1	-1.6	18.0	-0.07	/	0.0	7.5
Cn1cccc1/C=N/n1c(-c2ccc(Cl)cc2Cl)n[nH]c1=S	4.4	42.9*	-0.17	/	5.0	/
O=C(Nc1ccc(N2CCN(C(=O)c3ccco3)CC2)c(Cl)c1)c1c(F)c(F)c(F)c(F)c1F	21.6	62.7*	1.01	77.3*	-15.0	9.5
COC(=O)C(C(=O)OC)C(C[N+](=O)[O-])c1ccc(OC)c(OC)c1 (stereo not drawn)	-3.9	33.2*	1.46	/	-3.0	/
CCCCC(=O)Nc1cccc(-c2nc3ncccc3o2)c1	17.1	14.5	0.32	25.7	0.0	6.6
CC1CCCCN1C(=S)NCCc1ccccc1 (stereo not drawn)	-1.4	5.7	0.36	/	1.0	/
O=C(CSc1ncnc2c1oc1ccccc12)N1CCCc2ccccc21	0.0	44.2*	-2.09	63.0*	-30.0	8.3
Cc1sc2nc(CN(Cc3ccccc3)C(=O)NC3CCCCC3)[nH]c(=O)c2c1C	/	/	-3.01*	/	/	1.3
CCN1CCN(c2ccc(NC(=O)c3cccc(OCc4ccccc4)c3)cc2)CC1	-1.6	0.0	-0.62	/	-4.0	8.9
CCCNc1cc(C)c(C#N)c2nc3ccccc3n12	/	/	-0.22	/	/	4.7
CCCCSc1nc(N)c(C#N)c(-c2cccs2)c1C#N	10.7	10.3	-3.84*	4.6	-3.0	6.1
CCOc1ccc(C(=O)CN2CCN(S(=O)(=O)c3ccc(Cl)cc3)CC2)cc1	0.6	32.0*	-0.05	18.7	-10.0	6.5
CC1(c2cc([N+](=O)[O-])cc([N+](=O)[O-])c2)CC(C)(C)N(C(=O)c2ccccc2)c2ccccc21 (stereo not drawn)	1.6	21.2	1.5	/	-9.0	/
CC(C)c1nc(N2CCOCC2)c(C#N)c2c1CCCC2	-4.8	10.5	-0.43	64.9*	-2.0	1.7
CN1C(=O)CC(C(=O)O)SC1=Nc1cc(Cl)cc(Cl)c1 (stereo not drawn)	/	/	0.34	/	/	/
Cc1nc2cc(-c3cccc(Cl)c3)nn2c(N2CCN(C(=O)c3ccco3)CC2)c1C	/	/	/	20.6	/	-3.5
CCOC(=O)Nc1cc(=O)c2ccccc2o1	-6.3	43.4*	0.71	-7.1	-2.0	3.5
SMILES	PostGolgi yeast	PostGolgi ctrl	PTK2B oligo ant	Ecoli tolC	Ecoli WT expand	Calb biofilm kill
Cc1ccc2c(c1)c1c3n2CCN(C(=O)CN2CCN(C)CC2)C3CCC1 (stereo not drawn)	5.5	6.2	0.43	2.1	7.0	4.7
CCOC(=O)C1=C(c2ccccc2)O/C(=C(\C(=O)OC)C(F)(F)F)S1	-9.8	12.4	0.48	/	-8.0	4.5
Cc1nc2sc(C(c3ccc(Cl)cc3)N3CCN(c4ccccc4F)CC3)c(O)n2n1 (stereo not drawn)	1.9	32.2*	-1.55	16.2	-12.0	/
Cn1c(=O)[nH]c(=O)c2c1nc(N1CCCC1)n2CCCSc1nc2ccccc2o1	-6.2	45.6*	-0.31	19.7	0.0	10.1
Cc1ccc(NC2=Nc3ccccc3N3C2=Nc2c(c(C)nn2-c2ccccc2)C3c2ccc(O)c(O)c2)cc1 (stereo not drawn)	-6.4	11.5	-2.2	/	-5.0	11.1
COc1ccc(C2CC(=O)c3cnc(N)nc3C2)c(OC)c1 (stereo not drawn)	-3.3	17.8	0.01	8.3	-1.0	5.4
O=C(/C=C/c1ccc(Cl)cc1)N1CCN(c2ccc(Cl)cc2[N+](=O)[O-])CC1	-14.1	92.5*	0.09	/	-22.0	/
CCOc1ccc(/C=C2/SC(=O)NC2=S)cc1	/	/	-0.05	/	/	/
CCn1c(SCC(=O)N2CCN(c3ccccc3F)CC2)nnc1-c1ccoc1C	-6.9	5.5	0.38	-1.3	-2.0	7.9
Cc1ccc(C(=O)NNC(=S)NC(=O)COc2ccccc2)cc1	27.3	23.6	0.61	/	51.0*	/
O=C(Nc1ccc(Cl)cc1)N(Cc1cccs1)Cc1cccs1	1.5	34.8*	-2.18	94.8*	-24.0	3.5
CCOC(=O)c1oc2ccc3c(c2c1C)C(=O)CC1(CCN(C(=O)OCC)CC1)O3	-7.4	35.3*	0.09	51.7	-10.0	/
CCN1CCCC1CNC(=O)C1CCN(Cc2nc(-c3cccc(Br)c3)oc2C)CC1 (stereo not drawn)	0.2	5.2	0.1	-5.0	8.0	2.6
CCOC(=O)c1ccc(N=c2sc(C(=O)OC)cc(=O)n2C2CC2)cc1	4.8	32.5*	-0.08	-9.2	4.0	-1.8
CCCCn1c(SCc2c(C)noc2C)nc2cc(S(N)(=O)=O)ccc21	-7.5	0.8	1.18	15.2	5.0	-3.1
Cc1ccc(CO/N=C\Cc2snc(Sc3ncc(C(F)(F)F)cc3Cl)c2C#N)cc1	-4.9	15.0	-0.31	/	-24.0	-1.1
CCOC(=O)C1C(=O)N(C(=O)c2cncc(Br)c2)CC1c1ccccc1 (stereo not drawn)	7.9	19.6	0.08	-11.5	-7.0	10.0
Cc1cc(Br)ccc1NC(=O)CNC(=O)CN1C(=O)NC2(CCCCCC2)C1=O	-3.3	1.8	-0.17	11.8	-3.0	5.3
O=C(COc1ccccc1)Nc1nnc(-c2ccccc2)o1	-1.2	3.0	/	20.5	24.0	0.2
CCOC(=O)N1CCC(N(C(=O)Nc2ccccc2)C(C)CC)CC1 (stereo not drawn)	3.0	0.7	0.77	-1.0	8.0	-3.6
CCOc1ccc(Nc2ncnc(N)n2)cc1	-2.0	24.3	-0.25	-5.1	7.0	3.7
O=C(CSc1nnc(-c2ccccn2)n1Cc1ccco1)c1ccccc1	1.8	31.0*	-0.07	4.4	1.0	7.6
CN1C(=S)SC(N(O)C(=O)Nc2cccc3ccccc23)C1(C)C (stereo not drawn)	-5.4	10.8	-3.75*	/	5.0	3.9
COc1ccc(-c2cn3c(C)c(C(=O)N4CCN(c5ccc(F)cc5)CC4)sc3n2)cc1	5.4	7.5	/	0.8	-7.0	-2.4
CC1(C)CC(=O)C2=C(C1)N(c1ccccc1)C(=O)CC2c1ccsc1 (stereo not drawn)	-2.5	9.4	/	/	2.0	9.4
COc1ccc(Nc2ccc3c(c2)=NC2(CCCCC2)[N+]=3[O-])cc1	0.6	2.5	-0.74	52.6	22.0	/
Cc1nn(-c2ccc(Cl)cc2)c2sc(C(=O)N3CCN(C(=O)c4ccco4)CC3)cc12	/	/	/	9.3	/	7.8
CCN(C1CCCCC1)S(=O)(=O)c1cc(C)ccc1OC	-2.6	11.3	-1.24	42.0	9.0	-1.8

Compound activity from PubChem BioAssay.
